Laboratory results: ChEMBL document CHEMBL4251669, “Identification of Gibberellic Acid Derivatives That Deregulate Cholesterol Metabolism in Prostate Cancer Cells” (2018)
Activity calls are given as the source filed them. The rule behind the calls is not given here.

Key:
[1] = system: LNCaP; assay: Induction of cholesterol metabolism deregulation in human LNCAP cells assessed as reduction in NBD-cholesterol uptake at 20 uM after 48 hrs by DAPI/Alexa fluor 633 phalloidin staining based high-content imaging analysis; assay type: functional, cell-based
Procedure, shortened: (§1)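 LNCaP seeded 72 h on poly-L-ornithine-coated plates and treated 48 h in three replicate wells: DMSO vehicle, compounds at 30 μM, TOFA 10 μM or orlistat 20 μM. Then 3 h at 37 °C in serum-free RPMI with 0.2% BSA and 15 μM NBD-cholesterol. PFA-fixed, glycine-quenched, stained with DAPI and phalloidin. Imaged at 10× to 1000 cells/well; per-cell NBD mean fluorescence, about 3000 cells/treatment, mean ± SD.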

[2] = system: LNCaP; assay: Induction of cholesterol metabolism deregulation in human LNCAP cells assessed as reduction in free NBD-cholesterol uptake
[3] = system: LNCaP; assay: Induction of cholesterol metabolism deregulation in human LNCAP cells assessed as effect on fatty acid uptake at 30 uM after 48 hrs by DAPI/Alexa fluor 633 phalloidin staining based high-content imaging analysis; assay type: functional, cell-based
[4] = system: LNCaP; assay: Induction of cholesterol metabolism deregulation in human LNCAP cells assessed as effect on cellular lipid content at 30 uM after 48 hrs by DAPI/Alexa fluor 633 phalloidin staining based high-content imaging analysis; assay type: functional, cell-based
[5] = system: LNCaP; assay: Cytotoxicity against human LNCAP cells assessed as reduction in cell viability at 10 uM after 72 hrs by alamar blue assay relative to control; assay type: functional
Procedure, shortened: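 LNCaP cells (ATCC) in phenol-red-free RPMI-1640 with 5% FBS, 37 °C, 5% CO2, seeded 4000/well for 24 h, then exposed 72 h. Stocks in DMSO, final DMSO 0.3%; DMSO as negative and vinblastine 50 nM as positive control. Viability read by alamarBlue metabolic reduction. Triplicate points, at least three independent experiments.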

[6] = system: LNCaP; assay: Induction of cholesterol metabolism deregulation in human LNCAP cells assessed as reduction in NBD-cholesterol uptake at 30 uM after 48 hrs by DAPI/Alexa fluor 633 phalloidin staining based high-content imaging analysis; assay type: functional, cell-based; procedure, shortened: as §1
[7] = system: LNCaP; assay: Induction of cholesterol metabolism deregulation in human LNCAP cells assessed as reduction in NBD-cholesterol uptake at 10 uM after 48 hrs by DAPI/Alexa fluor 633 phalloidin staining based high-content imaging analysis; assay type: functional, cell-based

Question: With `CCCCCCCCCCC[C@@H](C[C@@H]1OC(=O)[C@H]1CCCCCC)OC(=O)[C@H](CC(C)C)NC=O` as the compound, how does the Activity [1] read?
Answer: The Activity was “Active”.

Question: For `C=C1C[C@]23C[C@@]1(O)CC[C@H]2[C@@]12C=C[C@H](O)[C@](C)(C(=O)O1)[C@H]2[C@@H]3C(=O)NCc1ccc(Br)cc1`, which Activity [2] is on record?
Answer: Its Activity is “Active”.

Question: What about the Activity [3] of the same compound?
Answer: The Activity was “inactive”.

Question: What about the Activity [4] of the same compound?
Answer: The Activity was “inactive”.

Question: And the Activity [5]?
Answer: Its Activity is less than 30%.

Question: What about the Activity [6] of the same compound?
Answer: The Activity was “Active”.

Question: Which Activity [5] does the source give for `C=C1C[C@]23C[C@@]1(O)CC[C@H]2[C@@]12C=C[C@H](O)[C@](C)(C(=O)O1)[C@H]2[C@@H]3C(=O)NCc1ccc(F)cc1` here?
Answer: The Activity was less than 30%.

Question: For `C=C1C[C@]23C[C@@]1(O)CC[C@H]2[C@@]12C=C[C@H](O)[C@](C)(C(=O)O1)[C@H]2[C@@H]3C(=O)NCCc1ccc(OC)cc1`, which Activity [5] is on record?
Answer: The Activity was less than 30%.

Question: Which Activity [2] does the source give for `C=C1C[C@]23C[C@@]1(O)CC[C@H]2[C@@]12C=C[C@H](O)[C@](C)(C(=O)O1)[C@H]2[C@@H]3C(=O)NCCc1ccccn1` here?
Answer: Its Activity is “Active”.

Question: What about the Activity [3] of the same compound?
Answer: Its Activity is “inactive”.

Question: And the Activity [4]?
Answer: The Activity was “inactive”.

Question: And the Activity [5]?
Answer: The Activity was less than 30%.

Question: And the Activity [6]?
Answer: The Activity was “Active”.

Question: Which Activity [5] does the source give for `C=C1C[C@]23C[C@@]1(O)CC[C@H]2[C@@]12C=C[C@H](O)[C@](C)(C(=O)O1)[C@H]2[C@@H]3C(=O)NCCc1cccs1` here?
Answer: The Activity was less than 30%.

Question: `C=C1C[C@]23C[C@@]1(O)CC[C@H]2[C@@]12C=C[C@H](O)[C@](C)(C(=O)O1)[C@H]2[C@@H]3C(=O)NCCc1ccc(Cl)cc1` was tested. Which Activity [5] did it give?
Answer: Its Activity is less than 30%.

Question: With `C=C1C[C@]23C[C@@]1(O)CC[C@H]2[C@@]12C=C[C@H](O)[C@](C)(C(=O)O1)[C@H]2[C@@H]3C(=O)NCCc1ccccc1` as the compound, how does the Activity [5] read?
Answer: Its Activity is less than 30%.

Question: What does the source list for `C=C1C[C@]23C[C@@]1(O)CC[C@H]2[C@@]12C=C[C@H](O)[C@](C)(C(=O)O1)[C@H]2[C@@H]3C(=O)NCCc1ccc(F)cc1`?
Answer: Activity [2]: Active; Activity [3]: inactive; Activity [4]: inactive; Activity [5]: <30%; Activity [6]: Active

Question: Which Activity [5] does the source give for `C=C1C[C@]23C[C@@]1(O)CC[C@H]2[C@@]12C=C[C@H](O)[C@](C)(C(=O)O1)[C@H]2[C@@H]3C(=O)NCc1ccccc1` here?
Answer: The Activity was less than 30%.

Question: With `C=C1C[C@]23C[C@@]1(O)CC[C@H]2[C@@]12C=C[C@H](O)[C@](C)(C(=O)O1)[C@H]2[C@@H]3C(=O)NCc1ccc(OC)cc1` as the compound, how does the Activity [5] read?
Answer: Its Activity is less than 30%.

Question: For `CCCCCCCCCCCCCCOc1ccc(C(=O)O)o1`, which Activity [7] is on record?
Answer: The Activity was “Active”.

Question: For `C=C1C[C@]23C[C@@]1(O)CC[C@H]2[C@@]12C=C[C@H](O)[C@](C)(C(=O)O1)[C@H]2[C@@H]3C(=O)NCCc1ccc(Br)cc1`, which Activity [2] is on record?
Answer: Its Activity is “Active”.

Question: And the Activity [3]?
Answer: Its Activity is “inactive”.

Question: What about the Activity [4] of the same compound?
Answer: Its Activity is “inactive”.

Question: And the Activity [5]?
Answer: The Activity was less than 30%.

Question: And the Activity [6]?
Answer: The Activity was “Active”.

Question: Which Activity [2] does the source give for `C=C1C[C@]23C[C@@]1(O)CC[C@H]2[C@@]12C=C[C@H](O)[C@](C)(C(=O)O1)[C@H]2[C@@H]3C(=O)NCc1ccc(Cl)cc1` here?
Answer: Its Activity is “Active”.

Question: And the Activity [3]?
Answer: Its Activity is “inactive”.

Question: And the Activity [4]?
Answer: The Activity was “inactive”.

Question: What about the Activity [5] of the same compound?
Answer: The Activity was less than 30%.

Question: What about the Activity [6] of the same compound?
Answer: Its Activity is “Active”.

Question: Which Activity [3] does the source give for `C=C1C[C@]23C[C@@]1(O)CC[C@H]2[C@@]12C=C[C@H](O)[C@](C)(C(=O)O1)[C@H]2[C@@H]3C(=O)O` [GIBBERELLIN GA3] here?
Answer: The Activity was “inactive”.

Question: And the Activity [4]?
Answer: Its Activity is “inactive”.

Question: And the Activity [5]?
Answer: Its Activity is less than 30%.

Question: And the Activity [6]?
Answer: Its Activity is “Active”.
